ChEMBL document CHEMBL2062383, “Synthesis and antibacterial activity of 6-O-(heteroaryl-isoxazolyl)propynyl 2-fluoro ketolides” (2012)
Converted amounts (≈) assume the structure as drawn. The source made the active and inactive calls. The calls are words filed in the database; no cut-off is given here.

Columns and labels:
Streptococcus pneumoniae [1] = test: Antibacterial activity against eryhtromycin-susceptible Streptococcus pneumoniae ATCC 49619 by broth microdilution method; type: functional
In short: (§1)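 MIC by broth microdilution, following Clinical and Laboratory Standards Institute guidelines for S. pneumoniae and S. pyogenes.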

Streptococcus pneumoniae [2] = test: Antibacterial activity against Streptococcus pneumoniae 210 expressing mefA efflux pump by broth microdilution method; type: functional
In short: (§2)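 MIC by broth microdilution following CLSI guidelines for S. pneumoniae and H. influenzae.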

Streptococcus pneumoniae [3] = test: Antibacterial activity against erythromycin-resistant Streptococcus pneumoniae 205 expressing ermB ribosomal methylase by broth microdilution method; type: functional; in short: as §1
Streptococcus pyogenes = test: Antibacterial activity against erythromycin-resistant Streptococcus pyogenes 1104 expressing ermB ribosomal methylase by broth microdilution method; type: functional; in short: as §1
Haemophilus influenzae [4] = test: Antibacterial activity against Haemophilus influenzae ATCC 43095 by broth microdilution method; type: functional; in short: as §2
Streptococcus pneumoniae [5] = test: Ratio of clarithromycin MIC to compound MIC for eryhtromycin-susceptible Streptococcus pneumoniae ATCC 49619; type: functional
Haemophilus influenzae [6] = test: Ratio of clarithromycin MIC to compound MIC for Haemophilus influenzae ATCC 43095; type: functional
Streptococcus pneumoniae [7] = test: Antibacterial activity against erythromycin-resistant Streptococcus pneumoniae 1101 expressing ermB ribosomal methylase infected in po dosed CBA/JN mouse assessed as decrease in bacterial count in lungs administered QD 1 day post-inoculation for 2 days measured after 1 day; type: functional, organism-based
In short: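 Five-week-old male CBA/JN mice were inoculated intranasally with erm(B) S. pneumoniae 1101 at 5.5×10^4 CFU/mouse. Oral dosing once daily started the day after inoculation and continued for 2 days. Lung bacterial counts were taken the day after the last dose. Data are given as mean ± S.E., with Steel's test versus untreated control.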

Haemophilus influenzae [8] = test: Antibacterial activity against Haemophilus influenzae ATCC 43095 infected in po dosed ICR mouse assessed as decrease in bacterial count in lungs administered QD 1 day post-inoculation for 2 days measured after 1 day; type: functional, organism-based
In short: (§3)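 Four-week-old male ICR mice were inoculated intratracheally with 5.2×10^6 CFU/mouse. Oral dosing began the day after inoculation, once daily for 2 days. Lung bacterial counts were taken the day after the last dose and are given as mean ± S.E. versus untreated control, with Steel's test.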

Haemophilus influenzae [9] = test: Antibacterial activity against Haemophilus influenzae ATCC 43095 infected in ICR mouse assessed as decrease in bacterial count in lungs at 50 mg/kg, po administered QD 1 day post-inoculation for 2 days measured after 1 day; type: functional, organism-based; set-up: dose 50 mg/kg; in short: as §3
Streptococcus pneumoniae [10] = test: Antibacterial activity against erythromycin-resistant Streptococcus pneumoniae 1101 expressing ermB ribosomal methylase by broth microdilution method; type: functional; in short: as §1

Structure (SMILES)	MIC (Streptococcus pneumoniae [1]) [µg/mL]	MIC (Streptococcus pneumoniae [2]) [µg/mL]	MIC (Streptococcus pneumoniae [3]) [µg/mL]	MIC (Streptococcus pyogenes) [µg/mL]	MIC (Haemophilus influenzae [4]) [µg/mL]	Ratio (Streptococcus pneumoniae [5])	Ratio (Haemophilus influenzae [6])	Activity (Streptococcus pneumoniae [7])	Activity (Haemophilus influenzae [8])	Activity (Haemophilus influenzae [9])	MIC (Streptococcus pneumoniae [10]) [µg/mL]
CC[C@H]1OC(=O)[C@@](C)(F)C(=O)[C@H](C)[C@@H](O[C@@H]2O[C@H](C)C[C@H](N(C)C)[C@H]2O)[C@](C)(OCC#Cc2cc(-c3cccnn3)no2)C[C@@H](C)C(=O)[C@H](C)[C@H]2NC(=O)O[C@@]21C	0.008 (≈ 0.01 µM)	0.03 (≈ 0.0375 µM)	0.008 (≈ 0.01 µM)	1 (≈ 1.25 µM)	2 (≈ 2.5 µM)	4	2	Dose-dependent effect	Dose-dependent effect	Active	0.016 (≈ 0.02 µM)
CC[C@H]1OC(=O)[C@@](C)(F)C(=O)[C@H](C)[C@@H](O[C@@H]2O[C@H](C)C[C@H](N(C)C)[C@H]2O)[C@](C)(OCC#Cc2cc(-c3cnc(N)nc3)no2)C[C@@H](C)C(=O)[C@H](C)[C@H]2NC(=O)O[C@@]21C	0.008 (≈ 0.00982 µM)	0.03 (≈ 0.0368 µM)	0.008 (≈ 0.00982 µM)	0.06 (≈ 0.0736 µM)	2 (≈ 2.45 µM)	4	2	Dose-dependent effect	Dose-dependent effect	–	0.008 (≈ 0.00982 µM)
CC[C@H]1OC(=O)[C@H](C)[C@@H](O[C@H]2C[C@@](C)(OC)[C@@H](O)[C@H](C)O2)[C@H](C)[C@@H](O[C@@H]2O[C@H](C)C[C@H](N(C)C)[C@H]2O)[C@](C)(OC)C[C@@H](C)C(=O)[C@H](C)[C@@H](O)[C@]1(C)O [CLARITHROMYCIN]	0.03 (≈ 0.0401 µM)	2 (≈ 2.67 µM)	> 128	> 128	4 (≈ 5.35 µM)	–	–	–	–	–	–
CC[C@H]1OC(=O)[C@H](C)[C@@H](O[C@H]2C[C@@](C)(OC)[C@@H](O)[C@H](C)O2)[C@H](C)[C@@H](O[C@@H]2O[C@H](C)C[C@H](N(C)C)[C@H]2O)[C@](C)(O)C[C@@H](C)CN(C)[C@H](C)[C@@H](O)[C@]1(C)O [AZITHROMYCIN]	0.06 (≈ 0.0801 µM)	2 (≈ 2.67 µM)	> 128	> 128	0.5 (≈ 0.668 µM)	–	–	–	–	–	–
CC[C@H]1OC(=O)[C@@](C)(F)C(=O)[C@H](C)[C@@H](O[C@@H]2O[C@H](C)C[C@H](N(C)C)[C@H]2O)[C@](C)(OCC#Cc2cc(-c3ncccn3)no2)C[C@@H](C)C(=O)[C@H](C)[C@H]2NC(=O)O[C@@]21C	0.008 (≈ 0.01 µM)	0.03 (≈ 0.0375 µM)	0.008 (≈ 0.01 µM)	2 (≈ 2.5 µM)	2 (≈ 2.5 µM)	4	2	Dose-dependent effect	Dose-dependent effect	–	0.016 (≈ 0.02 µM)
